Laboratory results published in the array DNA melting data of Ke et al. (doi:10.1101/2024.01.08.574731).

Columns and labels:
[1] = folding enthalpy; higher = less favourable; fluorescence melt of hairpins on a sequencing array, two-state fit; conditions: sodium 0.088 M
In short: (§1)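 Two-state fits, bootstrapped, provided melting temperature and folding enthalpy from Cy3 fluorescence normalised to pre-quench Cy3 and to control constructs. Library hairpins with annealed Cy3 and quencher oligos were imaged on a sequenced MiSeq flow cell in 50 mM Na-HEPES pH 8.0, 25 mM NaCl, at 2.5 °C intervals up to 60 °C. Four replicates were combined with inverse-variance weighting. A 9.35 °C upward shift was applied to fitted temperatures to match UV melts.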

[2] = melting temperature; fluorescence melt of hairpins on a sequencing array, two-state fit, raised by 9.35 °C to match UV melts; conditions: sodium 0.088 M
In short: as §1

Sequence	folding enthalpy [1] [kcal/mol]	Tm [2] [°C]
GGTCGTCGAAAGACAACC (((.(((....))).)))	-26.1	48.9
GGTCGTCGAAAGACACC (((.(((....))))))	-22.1	52.1
GGTCGTGGAAACACGGTC (..((((....))))..)	-15.8	41.4
GGTCGTGGAAACATGGCC ((.(.((....)).).))	-24	45.8
GGTCTACGAAAGTACACC (((.(((....))).)))	-22	35.8
GGTCTACGAAAGTATACC (((.(((....))).)))	-35.5	42.2
GGTCTCACGAAAGTGACC (((..(((....))))))	-14.5	37.9
GGTCTCGAAAGAGAACC ((((((....))).)))	-19	50
GGTCTCGAAAGAGCGACC ((((((....)))..)))	-18.1	37.3
GGTCTCGAAAGAGGACC ((((((....))).)))	-28.3	49.5
GGTCTCGAAAGAGTACC ((((((....))).)))	-24.3	46.8
GGTCTCGAAAGAGTTACC ((((((....)))..)))	-17.3	32.3
GGTCTCGCGAAAGCGACC (((..(((....))))))	-9.72	33.2
GGTCTGACGAAAGTCACC (((..(((....))))))	-10.4	27.8
GGTCTGCCGAAAGGCACC (((..(((....))))))	-6.75	28.8
GGTCTGGGAAACCAGACC (((((((....)))))))	-47.2	67.7
GGTCTGGGAAACCAGGCC ((.((((....)))).))	-47.6	56.9
GGTCTGGGAAACCAGGTC (..((((....))))..)	-14.3	34.9
GGTCTGGGAAACCGGATC (.((.((....)).)).)	-23.2	40
GGTCTGGGAAACTGGACC ((((..(....)..))))	-31.1	45.1
GGTCTTACGAAAGTAACC (((..(((....))))))	-10.7	25.7
GGTCTTCCGAAAGGAACC (((..(((....))))))	-10.5	26.5
GGTCTTGGAAACAAGATC (.(((((....))))).)	-25.7	44.5

Sequence	folding enthalpy [1] [kcal/mol]	Tm [2] [°C]
GGTGAAACGAAAGTTACC (((..(((....))))))	-18	30.5
GGTGAACCGAAAGGTACC (((..(((....))))))	-18	37.8
GGTGAACGAAAGTTGACC (((.(((....))).)))	-30.4	48.9
GGTGAAGGAAACTCCACC ((((.((....)).))))	-31.3	39
GGTGAAGGAAACTTTGCC ((..(((....)))..))	-25.4	34.6
GGTGACGGAAACACCACC ((((..(....)..))))	-20	34.5
GGTGACGGAAACGTCGCC ((.((((....)))).))	-34	64.6
GGTGACTCGAAAGAGACC (((..(((....))))))	-16.5	33
GGTGAGACGAAAGTCACC (((..(((....))))))	-17.1	46.8
GGTGAGCGAAAGCTAACC (((.(((....))).)))	-33.3	55.5
GGTGAGGAAACTCACC ((((((....))))))	-35	61.6
GGTGAGGCGAAAGCCACC (((..(((....))))))	-16.1	51.7
GGTGAGGGAAACCTCACC (((((((....)))))))	-43.2	67.5
GGTGAGGGAAACCTTACC (((.(((....))).)))	-33.9	46.6
GGTGAGGGAAACCTTGCC ((..(((....)))..))	-21.7	41.8
GGTGATCGAAAGATTACC (((.(((....))).)))	-46.1	51.1
GGTGATGGAAACACCACC ((((.((....)).))))	-23.8	46.6
GGTGATGGAAACATCGTC (..((((....))))..)	-18.1	32.9
GGTGCACGAAAGTGGACC (((.(((....))).)))	-38.1	65.7
GGTGCAGCGAAAGCTACC (((..(((....))))))	-13.6	39.1
GGTGCAGGAAACCACACC ((((..(....)..))))	-21.4	34.9
GGTGCATCGAAAGATACC (((..(((....))))))	-10.2	27.9
GGTGCCGAAAGGCAGACC ((((((....)))..)))	-12.1	52.2

Sequence	folding enthalpy [1] [kcal/mol]	Tm [2] [°C]
GGTGCCGAAAGGCTCACC ((((((....)))..)))	-11.6	46.3
GGTGCCGAAAGGCTTACC ((((((....)))..)))	-13.7	44.1
GGTGCGCGAAAGCGACC (((.(((....))))))	-15.3	56.7
GGTGCGGGAAACCGCGTC (..((((....))))..)	-11.5	44.1
GGTGCGGGAAACTGCGCC ((.((.(....).)).))	-49.1	52.7
GGTGCTGGAAACAGCATC (.(((((....))))).)	-30.3	54.1
GGTGGAGGAAACTCCATC (.(((((....))))).)	-26.6	49.4
GGTGGAGGAAACTCCGTC (..((((....))))..)	-15.4	37.8
GGTGGAGGAAACTCTGCC ((..(((....)))..))	-27	42
GGTGGAGGAAACTTCACC ((((.((....)).))))	-33.4	50.1
GGTGGCACGAAAGTGACC (((..(((....))))))	-15.5	45.6
GGTGGCGAAAGCCCGACC ((((((....)))..)))	-12.8	41.5
GGTGGCGAAAGCCGAACC ((((((....)))..)))	-14.9	45.3
GGTGGCGGAAACGCTGCC ((..(((....)))..))	-31.8	54.5
GGTGGGGGAAACTCCACC (((((.(....).)))))	-45.9	56.4
GGTGGTGCGAAAGCAACC (((..(((....))))))	-15.4	53.3
GGTGGTGGAAACATCACC ((((.((....)).))))	-41.3	52.3
GGTGGTGGAAACATCGCC ((.(.((....)).).))	-27.4	44.6
GGTGGTTCGAAAGAAACC (((..(((....))))))	-20.4	41.5
GGTGTACGAAAGTATACC (((.(((....))).)))	-47.6	53.3
GGTGTAGAAATACACC ((((((....))))))	-29.6	53.7
GGTGTAGGAAACTACATC (.(((((....))))).)	-27.4	42.2
GGTGTAGGAAACTATGCC ((..(((....)))..))	-32.3	35.7

Sequence	folding enthalpy [1] [kcal/mol]	Tm [2] [°C]
GGTGTCCGAAAGGAAACC (((.(((....))).)))	-27.9	52.7
GGTGTCGAAAGACCCACC ((((((....)))..)))	-12.1	45.1
GGTGTCGGAAACGACGCC ((.((((....)))).))	-28.6	64.5
GGTGTCGGAAACGATGCC ((..(((....)))..))	-26.7	49.4
GGTGTGGGAAACTGCACC ((((..(....)..))))	-26.3	47.7
GGTGTTCGAAAGAAACC (((.(((....))))))	-14.1	34.1
GGTGTTGGAAACAACACC (((((((....)))))))	-38.4	66.5
GGTGTTGGAAACAGCACC ((((.((....)).))))	-37.1	51.8
GGTGTTTCGAAAGAAACC (((..(((....))))))	-13.2	42.5
GGTTAAGGAAACTTAATC (.(((((....))))).)	-21.7	31.7
GGTTACGAAAGTAGTACC ((((((....)))..)))	-14.8	34.8
GGTTACGAAAGTATCACC ((((((....)))..)))	-12.5	28.2
GGTTAGAAATAACC (((((....)))))	-16.4	40
GGTTAGGAAACTAACC ((((((....))))))	-35.6	52.3
GGTTAGGGAAACCTAGCC ((.((((....)))).))	-27.2	46.3
GGTTATCGAAAGATACC (((.(((....))))))	-25	43.1
GGTTATCGAAAGATCACC (((.(((....))).)))	-30.4	42.3
GGTTCACGAAAGTGGACC (((.(((....))).)))	-38	63
GGTTCAGAAATGAACC ((((((....))))))	-38.8	54.6
GGTTCAGCGAAAGCTACC (((..(((....))))))	-16	32.7
GGTTCAGGAAACTAAACC ((((.((....)).))))	-15.3	28.6
GGTTCCCGAAAGGGACC (((.(((....))))))	-23	59.9
